Data from ChEMBL document CHEMBL3297708, “Lead optimization of a novel series of imidazo[1,2-a]pyridine amides leading to a clinical candidate (Q203) as a multi- and extensively-drug-resistant anti-tuberculosis agent” (J Med Chem, 2014).
Converted amounts (≈) assume the structure as drawn.

Assays:
[1] = target: Cytochrome P450 3A4 (Homo sapiens, UniProt P08684); assay: Inhibition of recombinant CYP3A4 (unknown origin) by LC/MS/MS analysis; format: ADME
Procedure, shortened: (§1)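 Recombinant CYP enzymes (5 pmol/mL) with substrate, in 100 mM potassium phosphate pH 7.4, 3.3 mM MgCl2, with or without 1 mM NADPH; incubated 10 min (CYP1A2, CYP2C9), 20 min (CYP2C19, CYP2D6), or 3 min (CYP3A4); stopped with cold stop solution containing tolbutamide internal standard; metabolite measured by LC-MS/MS.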

[2] = target: Cytochrome P450 2C19 (Homo sapiens, UniProt P33261); assay: Inhibition of recombinant CYP2C19 (unknown origin) by LC/MS/MS analysis; format: ADME; procedure, shortened: as §1
Cytochrome P450 2C19, sequence (P33261 whole entry): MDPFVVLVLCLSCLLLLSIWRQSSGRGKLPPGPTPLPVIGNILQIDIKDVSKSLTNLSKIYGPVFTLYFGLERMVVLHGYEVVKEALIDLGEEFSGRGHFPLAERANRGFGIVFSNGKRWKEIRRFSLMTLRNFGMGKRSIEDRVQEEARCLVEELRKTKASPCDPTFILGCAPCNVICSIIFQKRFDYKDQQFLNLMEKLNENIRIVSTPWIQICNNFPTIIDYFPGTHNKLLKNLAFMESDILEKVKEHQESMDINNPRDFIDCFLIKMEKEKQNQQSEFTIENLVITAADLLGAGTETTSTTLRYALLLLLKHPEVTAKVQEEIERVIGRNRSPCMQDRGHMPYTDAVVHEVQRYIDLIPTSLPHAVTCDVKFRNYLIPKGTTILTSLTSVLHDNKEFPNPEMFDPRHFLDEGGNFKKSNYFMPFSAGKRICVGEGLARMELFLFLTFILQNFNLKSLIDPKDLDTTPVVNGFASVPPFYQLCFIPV

[3] = system: Mycobacterium tuberculosis; assay: Antimycobacterial activity against Mycobacterium tuberculosis H37Rv in liquid broth culture medium; format: functional
Procedure, shortened: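 M. tuberculosis H37Rv replicating in liquid broth culture medium; MIC80 determined, i.e. concentration inhibiting 80% of growth.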

[4] = Solubility of the compound in aqueous solution at pH 2.1; format: physicochemical
[5] = Solubility of the compound in phosphate buffer at pH 7.4; format: physicochemical
[6] = system: Mycobacterium tuberculosis; assay: Antimycobacterial activity against Mycobacterium tuberculosis H37Rv in macrophages; format: functional
Procedure, shortened: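 M. tuberculosis H37Rv replicating inside macrophages; intracellular MIC80 determined, i.e. concentration inhibiting 80% of growth.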

[7] = target: Cytochrome P450 2D6 (Homo sapiens, UniProt P10635); assay: Inhibition of recombinant CYP2D6 (unknown origin) by LC/MS/MS analysis; format: ADME; procedure, shortened: as §1
Cytochrome P450 2D6, sequence (P10635 whole entry): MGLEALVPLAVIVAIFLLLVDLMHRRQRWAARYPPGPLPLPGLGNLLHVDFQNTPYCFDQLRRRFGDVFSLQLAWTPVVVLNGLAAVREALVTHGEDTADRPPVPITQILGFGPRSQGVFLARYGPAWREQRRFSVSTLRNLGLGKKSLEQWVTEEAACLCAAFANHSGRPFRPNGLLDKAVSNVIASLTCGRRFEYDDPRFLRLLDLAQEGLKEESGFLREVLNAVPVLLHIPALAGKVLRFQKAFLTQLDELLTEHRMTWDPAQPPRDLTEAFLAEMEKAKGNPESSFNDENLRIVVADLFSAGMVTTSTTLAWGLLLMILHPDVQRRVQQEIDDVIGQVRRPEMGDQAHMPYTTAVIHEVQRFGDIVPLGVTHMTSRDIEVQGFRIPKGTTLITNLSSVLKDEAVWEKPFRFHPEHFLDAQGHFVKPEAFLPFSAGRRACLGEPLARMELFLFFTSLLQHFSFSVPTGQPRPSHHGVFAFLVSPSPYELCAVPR

[8] = Half life in human liver microsomes; format: ADME
Procedure, shortened: (§2)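 Metabolic stability measured by incubation in human or mouse liver microsomal preparations; half-life reported.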

[9] = target: Cytochrome P450 2C9 (Homo sapiens, UniProt P11712); assay: Inhibition of recombinant CYP2C9 (unknown origin) by LC/MS/MS analysis; format: ADME; procedure, shortened: as §1
Cytochrome P450 2C9, sequence (P11712 whole entry): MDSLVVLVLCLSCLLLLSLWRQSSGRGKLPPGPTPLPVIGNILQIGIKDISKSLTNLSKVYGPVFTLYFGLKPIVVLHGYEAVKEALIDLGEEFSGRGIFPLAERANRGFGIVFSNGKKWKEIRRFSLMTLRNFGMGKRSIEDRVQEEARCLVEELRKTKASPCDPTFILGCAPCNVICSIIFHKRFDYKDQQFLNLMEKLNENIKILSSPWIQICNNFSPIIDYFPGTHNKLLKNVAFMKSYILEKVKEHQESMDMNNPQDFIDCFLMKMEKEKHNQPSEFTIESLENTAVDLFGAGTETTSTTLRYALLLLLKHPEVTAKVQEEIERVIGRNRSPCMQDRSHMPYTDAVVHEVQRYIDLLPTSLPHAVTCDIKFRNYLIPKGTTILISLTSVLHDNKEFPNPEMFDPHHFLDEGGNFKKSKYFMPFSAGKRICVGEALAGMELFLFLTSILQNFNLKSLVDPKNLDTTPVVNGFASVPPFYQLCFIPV

[10] = target: T1, Cytochrome P450 1A2 (Homo sapiens, UniProt P05177); assay: Inhibition of recombinant CYP1A2 (unknown origin) by LC/MS/MS analysis; format: ADME; procedure, shortened: as §1
T1 sequence (P05177 whole entry): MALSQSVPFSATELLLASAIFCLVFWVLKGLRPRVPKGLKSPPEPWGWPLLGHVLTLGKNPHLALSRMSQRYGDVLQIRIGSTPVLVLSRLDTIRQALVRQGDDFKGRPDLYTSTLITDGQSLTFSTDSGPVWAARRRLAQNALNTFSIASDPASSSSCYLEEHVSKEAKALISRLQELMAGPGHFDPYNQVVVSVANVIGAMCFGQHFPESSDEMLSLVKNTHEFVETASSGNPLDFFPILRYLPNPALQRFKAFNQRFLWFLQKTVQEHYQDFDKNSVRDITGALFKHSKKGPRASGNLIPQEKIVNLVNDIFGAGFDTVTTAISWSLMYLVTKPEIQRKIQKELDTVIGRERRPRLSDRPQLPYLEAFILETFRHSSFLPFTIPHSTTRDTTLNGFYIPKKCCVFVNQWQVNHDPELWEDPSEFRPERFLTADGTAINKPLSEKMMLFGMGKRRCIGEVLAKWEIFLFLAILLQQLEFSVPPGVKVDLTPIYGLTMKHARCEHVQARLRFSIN

[11] = Half life in mouse liver microsomes; format: ADME; procedure, shortened: as §2

Cytochrome P450 3A4, sequence (P08684 whole entry): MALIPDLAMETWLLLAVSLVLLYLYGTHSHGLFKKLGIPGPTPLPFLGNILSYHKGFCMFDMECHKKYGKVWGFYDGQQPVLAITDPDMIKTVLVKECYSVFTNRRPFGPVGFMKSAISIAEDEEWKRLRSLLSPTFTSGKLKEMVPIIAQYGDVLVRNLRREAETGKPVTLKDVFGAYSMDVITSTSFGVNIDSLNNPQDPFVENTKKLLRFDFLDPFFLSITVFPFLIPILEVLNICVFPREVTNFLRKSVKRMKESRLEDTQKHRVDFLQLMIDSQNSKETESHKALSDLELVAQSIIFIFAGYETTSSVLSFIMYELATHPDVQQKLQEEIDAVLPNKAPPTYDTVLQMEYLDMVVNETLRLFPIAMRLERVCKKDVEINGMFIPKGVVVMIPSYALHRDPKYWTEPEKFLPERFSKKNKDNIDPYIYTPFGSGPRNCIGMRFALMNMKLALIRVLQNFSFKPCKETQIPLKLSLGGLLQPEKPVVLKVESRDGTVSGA

Structure (SMILES) | MIC80 [3] [µM] | MIC80 [6] [µM] | half-life [8] [min] | half-life [11] [min] | other results
CCc1nc2ccc(Cl)cn2c1C(=O)NCc1ccc(N2CCN(c3ccc(OC(F)(F)F)cc3)CC2)cc1 | < 0.0005 | 0.00023 (≈ 0.000128 µg/mL) | > 120 | > 60 | IC50 [1]: 11.5 µM; IC50 [2]: > 40 µM; solubility [4]: 12.1 µg/mL (≈ 21.6 µM); solubility [5]: 1.1 µg/mL (≈ 1.97 µM); IC50 [7]: > 40 µM; IC50 [9]: 0.57 µM; IC50 [10]: > 40 µM
CCc1nc2ccc(Cl)cn2c1C(=O)N(C)Cc1ccc(-c2ccccc2)cc1 | 8.69 (≈ 3.51 µg/mL) | 0.97 (≈ 0.392 µg/mL) | – | – | –
CCCc1nc2ccccn2c1C(=O)NCc1ccc(-c2ccccc2)cc1 | 1.18 (≈ 0.436 µg/mL) | 0.05 (≈ 0.0185 µg/mL) | 22.4 | 8.7 | –
CCc1nc2cc(Cl)ccn2c1C(=O)NCc1ccc(N2CCCCC2)cc1 | 0.016 (≈ 0.00635 µg/mL) | 0.0082 (≈ 0.00325 µg/mL) | 13.2 | 2.3 | –
CCc1nc2cc(Cl)ccn2c1C(=O)NCc1ccc(N2CC3CCCCC3C2)cc1 (stereo not drawn) | 0.025 (≈ 0.0109 µg/mL) | 0.0094 (≈ 0.00411 µg/mL) | 14.9 | 6.3 | –
CCc1nc2cc(Cl)ccn2c1C(=O)NCc1ccc(-c2ccc[nH]2)cc1 | 2 (≈ 0.758 µg/mL) | 0.14 (≈ 0.053 µg/mL) | > 120 | 10.8 | –
CCc1nc2ccc(Cl)cn2c1NC(=O)Cc1ccc(-c2ccccc2)cc1 | 1.67 (≈ 0.651 µg/mL) | 0.69 (≈ 0.269 µg/mL) | – | – | –
CCc1nc2ccc(Cl)cn2c1C(=O)NCc1ccc(-c2ccc(C#N)cc2)cc1 | < 0.0005 | 0.00068 (≈ 0.000282 µg/mL) | > 120 | > 60 | solubility [4]: 1.06 µg/mL (≈ 2.55 µM); solubility [5]: 0.61 µg/mL (≈ 1.47 µM)
CCc1nc2ccc(Cl)cn2c1C(=O)NCc1ccc(-c2ccc(Cl)cc2)cc1 | 0.0009 (≈ 0.000382 µg/mL) | 0.00045 (≈ 0.000191 µg/mL) | 83 | > 60 | solubility [4]: 1.42 µg/mL (≈ 3.35 µM); solubility [5]: 1.97 µg/mL (≈ 4.64 µM)
CCc1nc2cc(Cl)ccn2c1C(=O)NCc1ccc(-c2ccc(Cl)cc2)cc1 | 0.0013 (≈ 0.000552 µg/mL) | 0.00101 (≈ 0.000429 µg/mL) | > 120 | > 60 | –
CCc1nc2cc(Cl)ccn2c1C(=O)NCc1ccc(-c2ccc(C(=O)O)cc2)cc1 | 0.25 (≈ 0.108 µg/mL) | 0.217 (≈ 0.0942 µg/mL) | > 120 | > 120 | –
CCc1nc2ccc(Cl)cn2c1C(=O)NCc1ccc(-c2ccccc2)cc1 | 0.045 (≈ 0.0175 µg/mL) | 0.00139 (≈ 0.000542 µg/mL) | 22.8 | 19.3 | –
CCc1nc2ccccn2c1C(=O)NCc1ccc(-c2ccccc2)cc1 | 0.063 (≈ 0.0224 µg/mL) | 0.097 (≈ 0.0345 µg/mL) | 27.1 | – | –
CCc1nc2ccc(Cl)cn2c1CNCc1ccc(-c2ccccc2)cc1 | 0.81 (≈ 0.304 µg/mL) | 0.2 (≈ 0.0752 µg/mL) | – | – | –
CCc1nc2cc(Cl)ccn2c1C(=O)NCc1ccc(N2CCCCCC2)cc1 | 0.035 (≈ 0.0144 µg/mL) | 0.01 (≈ 0.00411 µg/mL) | 2.9 | 1.9 | –
CC(C)c1nc2ccccn2c1C(=O)NCc1ccc(-c2ccccc2)cc1 | 3.13 (≈ 1.16 µg/mL) | 3.13 (≈ 1.16 µg/mL) | 31.6 | – | –
CCc1nc2ccc(Cl)cn2c1CC(=O)Nc1ccc(-c2ccccc2)cc1 | > 10 | > 10 | – | – | –
CCc1nc2ccc(Cl)cn2c1CC(=O)NCc1ccc(-c2ccccc2)cc1 | > 10 | > 10 | – | – | –
CO[C@H]1/C=C/O[C@@]2(C)Oc3c(C)c(O)c4c(O)c(c(/C=N/N5CCN(C)CC5)c(O)c4c3C2=O)NC(=O)/C(C)=C\C=C\[C@H](C)[C@H](O)[C@@H](C)[C@@H](O)[C@@H](C)[C@H](OC(C)=O)[C@@H]1C [RIFAMPIN] | 0.0266 (≈ 0.0219 µg/mL) | 0.18 (≈ 0.148 µg/mL) | – | – | –
